Screening data from PubChem.
The list is a sample of the results.
PGC1a Ac signal – raises PGC1a acetylation signal in U2OS cells; hit rate 0.21% among 350,000; AID 651723; U2OS PGC1a acetylation AlphaScreen, overnight; activation, % at 15.6 µM;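 active means every replicate reaching activation of at least 50%, whatever the mean replicate activation; inconclusive means replicates that disagree or another doubt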;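 further: hits raise the AlphaScreen acetylation signal above neutral controls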
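detection = AlphaScreen lysate read | assay system = U2OS cells expressing flag-PGC1a plus GCN5 | input = 7000 cells/well | dosing = one concentration | times = compound overnight at 37 °C, each detection step 1 h RT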
Hep G6PC suppr – PGC-1a acetylation activator altering hepatocyte G6PC expression | 240 tested, under 10 active | primary mouse hepatocytes, G6PC mRNA qPCR, forskolin | AID 743463 | G6PC suppression (normalized activity, % of positive control; higher = more suppression), % at 26 µM | shares compounds with PGC1a Ac signal;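 active means dose curves showing G6PC suppression whose half-maximal dose is at most twice the top valid dose; inconclusive means flat curves with moderate negative activity, or unreliable fits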;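 further: G6PC expression relative to GAPDH housekeeping gene as delta delta Ct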
PCK1 hep suppr – hepatocyte PCK1 expression change via PGC-1a acetylation activation | AID 743465 | primary mouse hepatocytes, PCK1 mRNA qPCR, forskolin-stimulated | 230 tested, under 10 active | shares compounds with PGC1a Ac signal | PCK1 expression decrease, unspecified at 26 µM;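 active means compounds lowering PCK1 expression whose fitted half-maximal concentration is at most twice the top tested dose; inconclusive means flat fit with moderate opposite-direction effect, or poor fit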;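 further: higher delta delta Ct means lower PCK1 expression so positive values indicate hits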
PGC1a hep suppr – hepatocyte PGC-1a expression change via PGC-1a acetylation activation; shares compounds with PGC1a Ac signal; primary mouse hepatocytes, PGC-1a mRNA qPCR, forskolin; top dose 26 µM; max activity (PGC-1a expression decrease), %; 240 tested, under 10 active;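 active means compound lowering PGC-1a expression with fitted half-maximal concentration at most twice its top tested dose; inconclusive means flat curve with moderate opposite-direction effect, or poor fit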
A number is an active result; - = inactive; ? = inconclusive; . = no result given.

SMILES	PGC1a Ac signal	Hep G6PC suppr	PCK1 hep suppr	PGC1a hep suppr
CN1C2C=C3C(C#N)=C(N)C(C#N)(C#N)C(c4ccc(Br)cc4)C3C1CC2 (stereo unspecified)	-	.	.	.
Cc1ccc(CNC(=O)CCS(=O)(=O)c2cc3c(cc2Cl)NC(=O)CO3)cc1	-	.	.	.
COc1ccc(C2(NC(C)=O)CCN(C(=O)CCC(=O)O)CC2)cc1	-	.	.	.
Cc1cc(C(=O)NNS(=O)(=O)c2ccc(F)cc2)nn1C(C)(C)C	456	.	-	-
C[C@@H]1CN([C@H](C)CO)C(=O)c2cccc(NC(=O)c3nc4ccccc4s3)c2O[C@@H]1CN(C)C(=O)Nc1ccc(F)cc1	-	.	.	.
Cc1nc2ccccc2n2c(O)c(CC(=O)O)cc12	-	.	.	.
Cc1ccc(S(=O)(=O)N[C@H]2C=C[C@H](CC(=O)NCCN3CCCCC3)O[C@H]2CO)cc1	-	.	.	.
C[C@@H]1CCCCO[C@H](CN(C)Cc2ccc3c(c2)OCO3)[C@@H](C)CN([C@@H](C)CO)C(=O)c2cc(NC(=O)Nc3ccc(C(F)(F)F)cc3)ccc2O1	-	.	.	.
Cc1cc(C)nc(NC(=O)NS(=O)(=O)Nc2ccc(Br)cn2)n1	-	.	.	.
Cc1ccc(S(=O)(=O)N[C@@H]2CC[C@@H](CCNC(=O)c3ccccc3F)O[C@H]2CO)cc1	-	.	.	.
Cc1noc(C)c1NC(=O)N(C)C[C@@H]1Oc2c(NS(=O)(=O)c3cn(C)cn3)cccc2C(=O)N([C@@H](C)CO)C[C@@H]1C	-	.	.	.
Cc1cc(C)c(C#N)c(SCC(=O)Nc2nnc(-c3ccccc3)s2)n1	-	.	.	.
CCN(CC)CC(=O)N1c2ccccc2CCc2ccc(NC(=O)c3cc(OC)c(OC)c(OC)c3)cc21	-	-	?	-
O=C(NCc1cccs1)C1Cc2c(-c3ccc(Cl)cc3)ccnc2O1 (stereo unspecified)	101	-	-	-
CC[C@H](C)[C@@H]1NC(=O)[C@@H](CC(C)C)NC(=O)[C@H](C(C)C)NC(=O)[C@H]2CSSC[C@H](NC1=O)C(=O)N2	-	.	.	.
CC(c1ccccc1)C1CC(=O)N(c2ccc([N+](=O)[O-])cc2)C1=O (stereo unspecified)	-	.	.	.
Cc1cc(OCC(=O)NNC(=O)c2cnccn2)cc(C)c1Cl	-	.	.	.
O=P(COCCOCCOCCOCP(=O)(c1ccccc1)c1ccccc1)(c1ccccc1)c1ccccc1	-	.	.	.
CCOc1ccccc1C(=O)NCCCCCC(=O)O	-	.	.	.
Cc1cc(Cl)ccc1OCC(=O)Nc1cccc(S(=O)(=O)NC2=NCCCCC2)c1	-	.	.	.
CN(C)CCCN(C(=O)CCOc1ccccc1)c1nc2ccc(F)cc2s1	-	.	.	.
O=C(c1ccco1)N1CCN(c2nnc(-c3ccccc3)c3ccccc23)CC1	?	-	-	?
CCOC(=O)C1(Cc2ccccc2)CCN(Cc2cccc(OC)c2O)CC1	84	-	-	?
O=C(Nc1ccc(Cl)c(Cl)c1)N[C@@H]1CC[C@H](CCn2cc(C3CC3)nn2)O[C@H]1CO	-	.	.	.
CC(Oc1ccc(Cl)cc1Cl)c1nc(-c2ccc(NC(=O)c3cccnc3)cc2)no1 (stereo unspecified)	88	-	-	?
SMILES	PGC1a Ac signal	Hep G6PC suppr	PCK1 hep suppr	PGC1a hep suppr
CC(C)Cc1nnc(NC(=O)c2cc3c(s2)CCC3)s1	-	.	.	.
CN(C)C(=O)c1ccc(-c2ccc([C@H]3[C@H]4CN(C(=O)CC5CC5)CC(=O)N4[C@H]3CO)cc2)cc1	-	.	.	.
C[C@@H]1CN([C@H](C)CO)C(=O)CCCn2nncc2CO[C@H]1CN(C)C(=O)C1CC1	-	.	.	.
O=C1/C(=C\c2ccco2)SC(=S)N1Cc1ccccc1	-	.	.	.
CN1CCN(C(=O)CSc2nc(-c3cccs3)cc(-c3cccs3)c2C#N)CC1	60.9	.	.	.
O=C(Cn1c(CN2CCCCC2)nc2ccccc2c1=O)Nc1ccccc1	-	-	-	-
C[C@@H]1CN([C@@H](C)CO)S(=O)(=O)c2ccc(-c3ccccc3)cc2O[C@@H]1CN(C)C(=O)c1ccccc1F	-	.	.	.
Cc1noc(C)c1NC(=O)N(C)C[C@@H]1Oc2ccc(NS(=O)(=O)c3cn(C)cn3)cc2C(=O)N([C@@H](C)CO)C[C@@H]1C	-	.	.	.
COCCNC(=O)/C(C#N)=C/C=C/c1ccccc1[N+](=O)[O-]	104	.	.	.
CCc1c(C)nc(SCC(=O)Nc2ccc3c(c2)OCCO3)[nH]c1=O	-	.	.	.
C[C@@H]1CN([C@H](C)CO)C(=O)c2c(c3ccccc3n2C)-c2ccccc2CO[C@@H]1CN(C)C(=O)Nc1ccc2c(c1)OCO2	?	-	-	?
C[C@@H]1CN([C@H](C)CO)C(=O)CCCn2cc(nn2)CO[C@@H]1CN(C)C(=O)OCc1ccccc1	-	.	.	.
O=C(c1nc2nc(-c3ccccc3)cc(C(F)(F)F)n2n1)N1CCCCC1	-	.	.	.
Cc1ccc(Cl)cc1NC(=O)Cn1nc(-c2cccs2)ccc1=O	-	-	-	-
Cn1c(CO)cnc1SCC(=O)c1ccc(Cl)cc1	-	.	.	.
COC(=O)CSc1nc(-c2ccccc2)cc(-c2ccco2)c1C#N	67	-	-	-
COC(=O)[C@H](Cc1ccccc1)N(C)S(=O)(=O)c1cccc(S(=O)(=O)N(C)[C@@H](Cc2ccccc2)C(=O)OC)c1	?	-	.	?
O=S1(=O)CC=C(CSC(=S)NC2CCS(=O)(=O)C2)C1 (stereo unspecified)	-	.	.	.
CC(C)C[C@H]1CNC(=S)N1CC1CCCN1C[C@H](Cc1ccccc1)N1C[C@H](Cc2ccc(O)cc2)N(CC2CCCCCC2)C1=S (stereo partly specified)	-	.	.	.
CCC(=O)Nc1cccc(C(=O)/C=C/c2ccccc2)c1	-	.	.	.
Cc1ccccc1S(=O)(=O)NCC[C@@H]1CC[C@H](NC(=O)C2CCOCC2)[C@@H](CO)O1	-	.	.	.
O=C(NCc1cccnc1)/C(=C\c1ccc(-c2ccc(Cl)c(Cl)c2)o1)S(=O)(=O)c1ccccc1	-	.	.	.
O=C1C=CCCN1S(=O)(=O)/C=C/c1ccccc1	-	.	.	.
O=C(C/C=N/OCc1c(Cl)cccc1Cl)c1cnc(-c2ccccc2)s1	-	.	.	.
COCCN(C)Cc1nc(C(c2ccccc2)c2ccccc2)no1	-	.	.	.
SMILES	PGC1a Ac signal	Hep G6PC suppr	PCK1 hep suppr	PGC1a hep suppr
CCCCn1nc(NC(=O)c2cccs2)c2cc3ccccc3nc21	-	.	.	.
COc1cnc(-c2ccccn2)nc1Sc1ccc(C)cc1	-	.	.	.
COc1ccc(N(C(=O)c2snc(C(N)=O)c2N)C(C(=O)NC2CCCC2)c2ccco2)c(OC)c1 (stereo unspecified)	?	.	-	-
O=C(/C(=C/O)N=Nc1ccccc1)c1ccco1	-	.	.	.
Cc1ccc(S(=O)(=O)N(C)C[C@@H]2Oc3cc(C#Cc4ccncc4)ccc3S(=O)(=O)N([C@@H](C)CO)C[C@H]2C)cc1	-	.	.	.
CCCCCC(=O)N1C[C@H](n2cc(-c3ccc(F)cc3)nn2)[C@@H](O)C[C@@H]1c1ccc(C)cc1	-	.	.	.
CC(C)C(=O)Nc1cccc(NC(=S)NC(=O)c2ccc([N+](=O)[O-])cc2)c1	-	.	.	.
C[C@@H]1CN([C@@H](C)CO)S(=O)(=O)c2ccc(C#CC3CCCCC3)cc2O[C@H]1CN(C)Cc1cccnc1	-	.	.	.
O=C(/C=C/c1cccs1)c1ccc(NC(=O)c2cccc(Br)c2)cc1	-	.	.	.
Cc1cccn2c(=O)c3cc(C(=O)NCc4ccco4)c(=N)n(CCc4ccccc4)c3nc12	-	.	.	.
Cc1nn2c(NCCCN3CCOCC3)c3c(nc2c1-c1ccccc1)CCC3	67	-	-	-
O=C(CN1CCC(Cn2cnc3ccccc32)CC1)NCc1ccco1	.	-	-	-
O=Nc1c(O)c2ccccc2c2ccccc12	-	.	.	.
CCOC(=O)CN1C(=N)N(c2nc(NC(C)C)nc(OC)n2)CC1=O	-	.	.	.
CCN1C(C#N)=C(C#N)N=C(C)CC1(C)C	-	.	.	.
CCc1nnc(N/N=C/c2c(Cl)cccc2Cl)n1N	-	.	.	.
S=c1nc[nH]c2c1cnn2Cc1ccccc1	-	.	.	.
Cc1ccc(C(=O)c2cncc(Br)c2)cc1	-	.	.	.
Cc1ccc(S(=O)(=O)N(C)C[C@@H]2OCCCC[C@H](C)Oc3ccc(NS(C)(=O)=O)cc3C(=O)N([C@@H](C)CO)C[C@@H]2C)cc1	-	.	.	.
COc1ccc(Nc2nnc(-c3ccc(C(N)=O)cc3)c3ccccc23)cc1	89	-	-	-
